{"source": "ChEMBL document CHEMBL4190220", "about": "“Withanolides from Aeroponically Grown Physalis peruviana and Their Selective Cytotoxicity to Prostate Cancer and Renal Carcinoma Cells” (J Nat Prod, 2017)", "key": {"M14": {"tested_on": "M14", "test": "Cytotoxicity against human M14 cells assessed as reduction in cell viability after 72 hrs by CellTiter96 AQueous one solution cell proliferation assay", "assay_type": "functional, cell-based", "settings": "M14, 72 h", "method_in_brief": "(§1)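 MTS viability in DMEM with 5% fetal calf serum, 2.0 mM L-glutamine, nonessential amino acids, 1.0 mM pyruvate, penicillin/streptomycin, 10 mM HEPES and 2-mercaptoethanol. 5000 cells were grown overnight at 37 °C. Serial DMSO dilutions went into triplicate wells for 72 h. MTS absorbance was read at 490 nm after 2 h. IC50 ± SD from at least three independent dose–response experiments.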"}, "CWR22R": {"tested_on": "CWR22R", "test": "Cytotoxicity against human 22Rv1 cells assessed as reduction in cell viability after 72 hrs by CellTiter96 AQueous one solution cell proliferation assay", "assay_type": "functional, cell-based", "settings": "22Rv1, 72 h", "method_in_brief": "(§2)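 MTS viability in RPMI with 5% fetal calf serum, 2.0 mM L-glutamine, nonessential amino acids, 1.0 mM pyruvate, penicillin/streptomycin, 10 mM HEPES and 2-mercaptoethanol. Cells were seeded at 10 000 (LNCaP) or 5000 (others) and grown overnight at 37 °C. Serial dilutions in DMSO went into triplicate wells for 72 h. MTS was read at 490 nm after 2 h. IC50 ± SD from dose–response curves, at least three independent experiments.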"}, "ACHN": {"tested_on": "ACHN", "test": "Cytotoxicity against human ACHN cells assessed as reduction in cell viability after 72 hrs by CellTiter96 AQueous one solution cell proliferation assay", "assay_type": "functional, cell-based", "method_in_brief": "as §2"}, "LNCaP": {"tested_on": "LNCaP", "test": "Cytotoxicity against human LNCAP cells assessed as reduction in cell viability after 72 hrs by CellTiter96 AQueous one solution cell proliferation assay", "assay_type": "functional, cell-based", "method_in_brief": "as §2"}, "HFF": {"tested_on": "HFF", "test": "Cytotoxicity against HFF cells assessed as reduction in cell viability after 72 hrs by CellTiter96 AQueous one solution cell proliferation assay", "assay_type": "cell-based", "settings": "Homo sapiens", "method_in_brief": "as §2"}, "SK-MEL-28": {"tested_on": "SK-MEL-28", "test": "Cytotoxicity against human SK-MEL-28 cells assessed as reduction in cell viability after 72 hrs by CellTiter96 AQueous one solution cell proliferation assay", "assay_type": "functional, cell-based", "settings": "SK-MEL-28, 72 h", "method_in_brief": "as §1"}}}
{"molecule": "CC1=C(C)[C@H](O)[C@H]([C@](C)(O)[C@]2(O)CC[C@@]3(O)[C@@H]4C[C@H]5O[C@]56CC=CC(=O)[C@]6(C)[C@H]4CC[C@]23C)OC1=O", "values": [{"measurement": "IC50", "setting": "M14", "value": "> 2", "unit": "µM"}, {"measurement": "IC50", "setting": "CWR22R", "value": 0.89, "unit": "µM"}, {"measurement": "IC50", "setting": "ACHN", "value": "> 2", "unit": "µM"}, {"measurement": "IC50", "setting": "LNCaP", "value": "> 2", "unit": "µM"}, {"measurement": "IC50", "setting": "HFF", "value": "> 2", "unit": "µM"}, {"measurement": "IC50", "setting": "SK-MEL-28", "value": "> 2", "unit": "µM"}]}
{"molecule": "CO[C@H]1C=CC(=O)[C@]2(C)[C@H]3CC[C@]4(C)[C@](O)([C@@](C)(O)[C@H]5CC(C)=C(C)C(=O)O5)CC[C@@]4(O)[C@@H]3C[C@H]3O[C@]132", "values": [{"measurement": "IC50", "setting": "M14", "value": "> 2", "unit": "µM"}, {"measurement": "IC50", "setting": "CWR22R", "value": 0.24, "unit": "µM"}, {"measurement": "IC50", "setting": "ACHN", "value": "> 2", "unit": "µM"}, {"measurement": "IC50", "setting": "LNCaP", "value": 0.33, "unit": "µM"}, {"measurement": "IC50", "setting": "HFF", "value": "> 2", "unit": "µM"}, {"measurement": "IC50", "setting": "SK-MEL-28", "value": "> 2", "unit": "µM"}]}
{"molecule": "CC1=C(C)C(=O)O[C@@H]([C@](C)(O)[C@]2(O)CC[C@@]3(O)[C@@H]4CC=C5CC=CC(=O)[C@]5(C)[C@H]4CC[C@]23C)C1", "note": "[WITHANOLIDE F]", "values": [{"measurement": "IC50", "setting": "M14", "value": "> 2", "unit": "µM"}, {"measurement": "IC50", "setting": "CWR22R", "value": 0.07, "unit": "µM"}, {"measurement": "IC50", "setting": "ACHN", "value": "> 2", "unit": "µM"}, {"measurement": "IC50", "setting": "LNCaP", "value": 0.13, "unit": "µM"}, {"measurement": "IC50", "setting": "HFF", "value": "> 2", "unit": "µM"}, {"measurement": "IC50", "setting": "SK-MEL-28", "value": "> 2", "unit": "µM"}]}
{"molecule": "CC1=C(CO)C[C@H]([C@](C)(O)[C@]2(O)CC[C@@]3(O)[C@@H]4CC=C5CC=CC(=O)[C@]5(C)[C@H]4CC[C@]23C)OC1=O", "values": [{"measurement": "IC50", "setting": "M14", "value": "> 2", "unit": "µM"}, {"measurement": "IC50", "setting": "CWR22R", "value": 0.21, "unit": "µM"}, {"measurement": "IC50", "setting": "ACHN", "value": "> 2", "unit": "µM"}, {"measurement": "IC50", "setting": "LNCaP", "value": 0.24, "unit": "µM"}, {"measurement": "IC50", "setting": "HFF", "value": "> 2", "unit": "µM"}, {"measurement": "IC50", "setting": "SK-MEL-28", "value": "> 2", "unit": "µM"}]}
{"molecule": "CC1=C(C)C(=O)O[C@@H]([C@](C)(O)[C@]2(O)CC[C@@]3(O)[C@@H]4C[C@H]5O[C@]56CC=CC(=O)[C@]6(C)[C@H]4CC[C@]23C)C1", "note": "[WITHANOLIDE E]", "values": [{"measurement": "IC50", "setting": "M14", "value": "> 2", "unit": "µM"}, {"measurement": "IC50", "setting": "CWR22R", "value": 0.07, "unit": "µM"}, {"measurement": "IC50", "setting": "ACHN", "value": 0.46, "unit": "µM"}, {"measurement": "IC50", "setting": "LNCaP", "value": 0.06, "unit": "µM"}, {"measurement": "IC50", "setting": "HFF", "value": "> 2", "unit": "µM"}, {"measurement": "IC50", "setting": "SK-MEL-28", "value": "> 2", "unit": "µM"}]}
